Consider six molecules from ChEMBL document CHEMBL3271979, “Inhibition of solid tumors by nitrosoureas. 1. Lewis lung carcinoma” (1977).

Calls of active or inactive are those of the source. No cut-off for these calls is given here.

The nature of assay [1]: Antitumor activity against mouse advanced Lewis lung carcinoma allografted in BDF1 mouse assessed as increase in host life span at 144 mg/kg, ip administered as single dose on 7th day post-tumor implantation. The assay is classed as functional. As to conditions: route intraperitoneal. In outline:
(§1)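 BDF1 mice (C57Blk/6 × DBA/2) implanted sc by trocar with about 40 mg Lewis lung tumor fragments from bacteriologically sterile donors. Advanced-disease groups held tumors of about 400 mg by day 6-7, sized by caliper (w = ab²/2). Single ip injection on day 7, in water or saline vehicle, at or below the LD10 in normal mice. Tumors measured at least twice weekly.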

For assay [2], the system named is Mus musculus. As to the kind of experiment: Antitumor activity against mouse early Lewis lung carcinoma allografted in ip dosed BDF1 mouse administered as single dose on 1 or 2 days post-tumor implantation measured for 80 days post-drug treatment. The assay is classed as functional, organism-based. The gist of the method: (§2)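 BDF1 mice implanted sc by trocar with ~40 mg Lewis lung fragments from sterile donor tumors. A single ip dose was given on day 1 or 2 after implant, in water or saline vehicle. Cures were scored in animals observed for at least 80 days after treatment. Drug-toxicity controls were matched non-tumor-bearing mice monitored for body weight and deaths.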

The subject of assay [3] is Mus musculus. Nature of the assay: Antitumor activity against mouse advanced Lewis lung carcinoma allografted in ip dosed BDF1 mouse assessed as disease cure administered as single dose on day 6 or 7 post-tumor implantation. It counts as functional, organism-based. In outline: (§3)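 BDF1 mice (C57Blk/6 × DBA/2) implanted sc by trocar with Lewis lung tumor fragments of about 40 mg, taken only from bacteriologically sterile donor tumors. Mice bearing tumors of about 400 mg (day 6-7) were selected. Each received a single ip dose on day 7, at or below the LD10 in normal mice. Groups were of 10 mice. Tumor weight was taken from calipers as w = ab²/2, measured at least twice weekly. Matched non-tumor mice served as toxicity controls.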

Assay [4] deals with Mus musculus. As to the kind of experiment: Antitumor activity against mouse advanced Lewis lung carcinoma allografted in ip dosed BDF1 mouse assessed as complete regression of established tumor administered as single dose on day 6 or 7 post-tumor implantation. The assay is classed as functional, organism-based. In outline:
as §3

The nature of assay [5]: Ratio of ED50 for antitumor activity against mouse L1210 cells allografted in ip dosed mouse to LD10 for mouse.
In assay [6] the test system is Mus musculus. Nature of the assay: Antitumor activity against mouse advanced Lewis lung carcinoma allografted in BDF1 mouse assessed as disease cure at 144 mg/kg, ip administered as single dose on 7th day post-tumor implantation measured for 80 days post-drug treatment. The assay is classed as functional, organism-based. Also on record: dose 144 mg/kg. The gist of the method:
as §3

For assay [7], the system named is Mus musculus. As to the kind of experiment: Antitumor activity against mouse early Lewis lung carcinoma allografted in ip dosed BDF1 mouse assessed as disease cure administered as single dose on 1 or 2 days post-tumor implantation measured for 80 days post-drug treatment. It counts as functional. In outline: as §2
Assay [8] concerns Mus musculus. As to the kind of experiment: Antitumor activity against mouse advanced Lewis lung carcinoma allografted in BDF1 mouse assessed as disease cure at 50 mg/kg, ip administered as single dose on 7th day post-tumor implantation measured for 80 days post-drug treatment. It counts as functional, organism-based. On the set-up: dose 50 mg/kg. The gist of the method:
as §1

Assay [9] in a line: Antitumor activity against mouse advanced Lewis lung carcinoma allografted in BDF1 mouse assessed as increase in host life span at 40 mg/kg, ip administered as single dose on 7th day post-tumor implantation. The following applies: route intraperitoneal. The assay is classed as functional. In outline: as §1
Assay [10] relates to Mus musculus. As to the kind of experiment: Antitumor activity against mouse advanced Lewis lung carcinoma allografted in BDF1 mouse assessed as disease cure at 40 mg/kg, ip administered as single dose on 7th day post-tumor implantation measured for 80 days post-drug treatment. Also on record: dose 40 mg/kg. It counts as functional, organism-based. The gist of the method: as §1

Assay [11] is described as follows: Antitumor activity against mouse advanced Lewis lung carcinoma allografted in BDF1 mouse assessed as increase in host life span at 50 mg/kg, ip administered as single dose on 7th day post-tumor implantation. It counts as functional. The following applies: route intraperitoneal. In outline:
as §1

Assay [12] has as its system Mus musculus. Nature of the assay: Antitumor activity against mouse advanced Lewis lung carcinoma allografted in BDF1 mouse assessed as disease cure at 11 mg/kg, ip administered as single dose on 7th day post-tumor implantation measured for 80 days post-drug treatment. The assay is classed as functional, organism-based. Also on record: dose 11 mg/kg. In outline: as §3

Assay [13] is described as follows: Antitumor activity against mouse advanced Lewis lung carcinoma allografted in ip dosed BDF1 mouse assessed as increase in host lifespan administered as single dose on day 6 or 7 post-tumor implantation. It counts as functional. The gist of the method: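 Advanced Lewis lung model: about 40 mg fragments implanted sc by trocar into BDF1 mice, and mice with tumors of about 400 mg (day 6-7) selected. Tumor weight from calipers, w = ab²/2. Agent given as one ip dose in distilled water or physiological saline. Nontumor-bearing mice received matching doses as toxicity controls.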

Assay [14] is described as follows: Antitumor activity against mouse advanced Lewis lung carcinoma allografted in BDF1 mouse assessed as increase in host life span at 11 mg/kg, ip administered as single dose on 7th day post-tumor implantation. The assay is classed as functional. The following applies: route intraperitoneal. The gist of the method: as §1
Assay [15] deals with Mus musculus. Nature of the assay: Antitumor activity against mouse advanced Lewis lung carcinoma allografted in BDF1 mouse assessed as complete regression of established tumor at 93 mg/kg, ip administered as single dose on 7th day post-tumor implantation. It counts as functional, organism-based. Also on record: dose 93 mg/kg. The gist of the method: as §1
Assay [16] has as its system Mus musculus. As to the kind of experiment: Antitumor activity against mouse advanced Lewis lung carcinoma allografted in BDF1 mouse assessed as disease cure at 93 mg/kg, ip administered as single dose on 7th day post-tumor implantation measured for 80 days post-drug treatment. It counts as functional, organism-based. On the set-up: dose 93 mg/kg. The gist of the method: as §1

The nature of assay [17]: Antitumor activity against mouse advanced Lewis lung carcinoma allografted in BDF1 mouse assessed as increase in host life span at 62 mg/kg, ip administered as single dose on 7th day post-tumor implantation. The assay is classed as functional. The following applies: route intraperitoneal. In outline: as §1
Assay [18] deals with Mus musculus. As to the kind of experiment: Antitumor activity against mouse advanced Lewis lung carcinoma allografted in BDF1 mouse assessed as disease cure at 62 mg/kg, ip administered as single dose on 7th day post-tumor implantation measured for 80 days post-drug treatment. On the set-up: dose 62 mg/kg. It counts as functional, organism-based. The gist of the method:
as §1

For assay [19], the system named is Mus musculus. Nature of the assay: Antitumor activity against mouse advanced Lewis lung carcinoma allografted in BDF1 mouse assessed as complete regression of established tumor at 62 mg/kg, ip administered as single dose on 7th day post-tumor implantation. The assay is classed as functional, organism-based. On the set-up: dose 62 mg/kg. In outline:
as §1

Assay [20] is described as follows: Antitumor activity against mouse advanced Lewis lung carcinoma allografted in BDF1 mouse assessed as increase in host life span at 93 mg/kg, ip administered as single dose on 7th day post-tumor implantation. It counts as functional. The following applies: route intraperitoneal. In outline: as §1
A short description of assay [21]: Antitumor activity against mouse advanced Lewis lung carcinoma allografted in BDF1 mouse assessed as increase in host life span at 52 mg/kg, ip administered as single dose on 7th day post-tumor implantation. The assay is classed as functional. As to conditions: route intraperitoneal. The gist of the method:
as §1

Assay [22] relates to Mus musculus. Nature of the assay: Antitumor activity against mouse advanced Lewis lung carcinoma allografted in BDF1 mouse assessed as disease cure at 52 mg/kg, ip administered as single dose on 7th day post-tumor implantation measured for 80 days post-drug treatment. The assay is classed as functional, organism-based. On the set-up: dose 52 mg/kg. The gist of the method: as §3

Assay [23] is described as follows: Antitumor activity against mouse advanced Lewis lung carcinoma allografted in BDF1 mouse assessed as increase in host life span at 36 mg/kg, ip administered as single dose on 7th day post-tumor implantation. It counts as functional. As to conditions: route intraperitoneal. In outline:
as §1

Assay [24] has as its system Mus musculus. As to the kind of experiment: Antitumor activity against mouse advanced Lewis lung carcinoma allografted in BDF1 mouse assessed as complete regression of established tumor at 36 mg/kg, ip administered as single dose on 7th day post-tumor implantation. The assay is classed as functional, organism-based. Also on record: dose 36 mg/kg. The gist of the method: as §3

Assay [25] concerns Mus musculus. Nature of the assay: Antitumor activity against mouse advanced Lewis lung carcinoma allografted in BDF1 mouse assessed as disease cure at 36 mg/kg, ip administered as single dose on 7th day post-tumor implantation measured for 80 days post-drug treatment. The assay is classed as functional, organism-based. On the set-up: dose 36 mg/kg. The gist of the method:
as §3

By ILS is commonly meant how much longer treated animals lived than controls. In the case of `O=NN(CCCl)C(=O)NC1C2CC3CC(C2)CC1C3` (configuration not stated), the ILS at 144 mg/kg in assay [1] worked out at 19%. Moreover, the result in [2], in assay [3], in assay [6] and in [7] was inactive. The inhibition result in assay [4] was “Active”. The Ratio in assay [5] is recorded as 0.6.
In the case of `O=NN(CCCl)C(=O)NC1CCCCC1` [LOMUSTINE], the outcome in assay [8], in [3] and in assay [10] was inactive. Besides, the ILS at 40 mg/kg in [9] stood at 31%. In addition, the inhibition result in assay [4] was “Active”. For the same molecule, the ILS at 50 mg/kg in assay [11] came out at 15%.
For `O=NN(CCCl)C(=O)NC1CCS(=O)(=O)CC1`, the outcome in [12] and in assay [3] was inactive. Also, the ILS in assay [13] was >25%. For the same molecule, the ILS at 11 mg/kg in assay [14] amounted to 27%. Further, the inhibition entry in assay [4] was “inactive”.
Consider `Cc1ccc(S(=O)(=O)NC(=O)N(CCCl)N=O)cc1`, for which the inhibition entry in assay [15], in assay [4] and in assay [19] was “inactive” throughout. In addition, the outcome in [16], in assay [3] and in assay [18] was inactive. Also, the ILS in [13] was >25%. The ILS at 62 mg/kg in assay [17] was 28%. Moreover, in assay [20], the ILS at 93 mg/kg was found to be 28%.
With `CC1(C)CCC(NC(=O)N(CCF)N=O)CC1`, in [21], the ILS at 52 mg/kg was 100%. The outcome in assay [22] and in [3] was inactive. Besides, the inhibition result in assay [4] is “Active”.
`CC(=O)O[C@H]1CC[C@H](NC(=O)N(CCCl)N=O)CC1`: the increase in lifespan (ILS) in assay [13] is listed as >25%. Besides, the outcome in assay [3] and in assay [25] was inactive. In addition, the inhibition entry in assay [4] and in assay [24] was “inactive” throughout. Further, the ILS at 36 mg/kg in assay [23] was 34%.
